ChEMBL document CHEMBL1139768, “The discovery of potent, selective, and orally bioavailable hNK1 antagonists derived from pyrrolidine” (Bioorg Med Chem Lett, 2007)
One block for each compound: values may come before it.

Key:
Gerbillinae [1] = assay: Inhibition of GR-73632-induced foot tapping in gerbils at 6 mg/kg, iv after 24 hrs; format: functional
Substance-P receptor = Substance-P receptor (Homo sapiens, UniProt P25103); assay: Displacement of [125I]-SP from human NK1 receptor expressed in CHO cells
Sequence of Substance-P receptor (P25103 whole entry): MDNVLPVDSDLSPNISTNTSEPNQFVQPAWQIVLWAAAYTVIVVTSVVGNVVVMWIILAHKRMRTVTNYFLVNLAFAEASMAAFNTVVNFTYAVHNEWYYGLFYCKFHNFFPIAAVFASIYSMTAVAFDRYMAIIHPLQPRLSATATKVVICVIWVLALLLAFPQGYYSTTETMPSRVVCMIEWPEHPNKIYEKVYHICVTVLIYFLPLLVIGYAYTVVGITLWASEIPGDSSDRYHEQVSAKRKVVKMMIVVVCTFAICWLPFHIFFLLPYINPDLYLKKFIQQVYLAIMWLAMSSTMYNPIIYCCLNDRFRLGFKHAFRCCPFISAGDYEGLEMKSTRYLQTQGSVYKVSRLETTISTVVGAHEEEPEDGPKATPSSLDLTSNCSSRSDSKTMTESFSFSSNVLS

Gerbillinae [2] = assay: Inhibition of GR-73632-induced foot tapping in gerbils at 3 mg/kg, iv after 24 hrs; format: functional; settings: for inhibition in vivo at 3 mg/kg: Gerbillinae, iv, 24 h; for Inhibition: 3 mg/kg
Gerbillinae [3] = assay: Inhibition of GR-73632-induced foot tapping in gerbils at 1 mg/kg, iv; format: functional
Gerbillinae [4] = assay: Inhibition of GR-73632-induced foot tapping in gerbils at 3 mg/kg, iv; format: functional
Gerbillinae [5] = assay: Inhibition of GR-73632-induced foot tapping in iv dosed gerbils; format: functional; settings: Gerbillinae, iv; read-out: ID50 (the source's name)
Gerbillinae [6] = assay: Inhibition of GR-73632-induced foot tapping in iv dosed gerbils after 24 hrs; format: functional; settings: Gerbillinae, iv, 24 h; read-out: ID50 (the source's name)
Neuromedin-K receptor = biological target: T1, Neuromedin-K receptor (Homo sapiens, UniProt P29371); assay: Binding affinity to NK3 receptor
T1 sequence (P29371 whole entry): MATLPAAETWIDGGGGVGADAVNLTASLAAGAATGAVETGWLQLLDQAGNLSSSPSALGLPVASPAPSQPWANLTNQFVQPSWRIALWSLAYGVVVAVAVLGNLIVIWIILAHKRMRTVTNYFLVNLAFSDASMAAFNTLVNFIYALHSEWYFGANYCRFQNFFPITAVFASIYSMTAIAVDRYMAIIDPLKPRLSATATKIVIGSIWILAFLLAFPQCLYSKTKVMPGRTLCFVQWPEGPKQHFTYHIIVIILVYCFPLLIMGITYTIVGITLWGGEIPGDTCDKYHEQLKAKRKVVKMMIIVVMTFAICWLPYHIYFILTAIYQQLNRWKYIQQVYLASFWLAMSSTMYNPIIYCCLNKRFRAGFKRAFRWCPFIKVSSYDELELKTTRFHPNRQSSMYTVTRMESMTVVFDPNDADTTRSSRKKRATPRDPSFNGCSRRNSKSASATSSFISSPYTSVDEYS

[7] = Plasma clearance in rat; format: ADME, organism-based
[8] = Half life in rhesus monkey; format: ADME, organism-based, Macaca mulatta; settings: in vivo
[9] = Volume of distribution in dog; format: ADME, organism-based, Canis lupus familiaris; settings: in vivo
Gerbillinae [10] = assay: Inhibition of GR-73632-induced foot tapping in orally dosed gerbils after 1 hr; settings: po, read-out: ID50 (the source's name)
Gerbillinae [11] = assay: Inhibition of GR-73632-induced foot tapping in orally dosed gerbils after 4 hrs; settings: po, read-out: ID50 (the source's name)
[12] = Half life in dog; format: ADME, organism-based, Canis lupus familiaris; settings: in vivo
[13] = Half life in rat; format: ADME, organism-based; settings: in vivo
Substance-K receptor = biological target: T2, Substance-K receptor (Homo sapiens, UniProt P21452); assay: Binding affinity to NK2 receptor
T2 sequence (P21452 whole entry): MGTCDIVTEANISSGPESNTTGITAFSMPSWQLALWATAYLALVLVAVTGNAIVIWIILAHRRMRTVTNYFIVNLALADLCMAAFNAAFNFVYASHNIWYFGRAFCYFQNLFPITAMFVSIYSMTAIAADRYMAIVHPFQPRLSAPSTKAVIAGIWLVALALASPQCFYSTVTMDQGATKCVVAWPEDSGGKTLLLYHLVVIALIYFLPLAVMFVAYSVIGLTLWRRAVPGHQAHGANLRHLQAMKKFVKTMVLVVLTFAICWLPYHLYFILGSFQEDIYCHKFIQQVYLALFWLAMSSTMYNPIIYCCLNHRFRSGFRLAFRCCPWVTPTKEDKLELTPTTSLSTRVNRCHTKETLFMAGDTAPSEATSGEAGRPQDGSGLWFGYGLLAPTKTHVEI

Rhesus monkey = assay: Receptor occupancy at NK1 receptor in iv dosed rhesus monkey brain after 4 hrs; format: functional, Macaca mulatta
Summary of the method: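 Rhesus macaques received a 4-h iv infusion. Brain NK1 receptor occupancy was measured by PET and related to plasma steady-state concentration to estimate 50% and 90% occupancy levels.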

[14] = Volume of distribution in rat; format: ADME, organism-based; settings: in vivo
[15] = Oral bioavailability in dog; format: ADME, organism-based, Canis lupus familiaris; settings: in vivo
Cavia porcellus = assay: Inhibition of separation-induced vocalizations in po dosed guinea pig after 4 hrs; format: functional; settings: read-out: ID50 (the source's name)
Summary of the method: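 Guinea pig pups were dosed orally, and separation-induced vocalizations were measured 4 h later. ID50 is given in mg/kg.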

[16] = Volume of distribution in rhesus monkey; format: ADME, organism-based, Macaca mulatta; settings: in vivo
[17] = Plasma clearance in rhesus monkey; format: ADME, organism-based, Macaca mulatta
[18] = Plasma clearance in dog; format: ADME, organism-based, Canis lupus familiaris
[19] = Oral bioavailability in rat; format: ADME, organism-based; settings: in vivo
[20] = Oral bioavailability in rhesus monkey; format: ADME, organism-based, Macaca mulatta; settings: in vivo

SMILES: CC(=O)N1C[C@@H](O[C@H](C)c2cc(C(F)(F)F)cc(C(F)(F)F)c2)[C@H](c2ccc(F)cc2)C1
inhibition in vivo at 6 mg/kg (Gerbillinae [1]): 26%
IC50 (Substance-P receptor): 0.07 nM

SMILES: C[C@@H](O[C@@H]1CN(C(=O)C(C)(C)C)C[C@H]1c1ccccc1)c1cc(C(F)(F)F)cc(C(F)(F)F)c1
inhibition in vivo at 6 mg/kg (Gerbillinae [1]): 45%
IC50 (Substance-P receptor): 0.18 nM

SMILES: CC(=O)N1CCC(C(=O)N2C[C@@H](O[C@H](C)c3cc(C(F)(F)F)cc(C(F)(F)F)c3)[C@H](c3ccc(F)cc3)C2)CC1
IC50 (Substance-P receptor): 0.07 nM
inhibition in vivo at 3 mg/kg (Gerbillinae [2]): 50%

SMILES: CC(C)C(=O)N1C[C@@H](O[C@H](C)c2cc(C(F)(F)F)cc(C(F)(F)F)c2)[C@H](c2ccc(F)cc2)C1
inhibition in vivo at 6 mg/kg (Gerbillinae [1]): 43%
IC50 (Substance-P receptor): 0.15 nM

SMILES: C[C@@H](O[C@@H]1CN(C2=CC(=O)OC2)C[C@H]1c1ccc(F)cc1)c1cc(C(F)(F)F)cc(C(F)(F)F)c1
IC50 (Substance-P receptor): 0.16 nM
inhibition in vivo at 3 mg/kg (Gerbillinae [2]): 67%

SMILES: C[C@@H](O[C@@H]1CN(C(=O)N2CCOCC2)C[C@H]1c1ccccc1)c1cc(C(F)(F)F)cc(C(F)(F)F)c1
IC50 (Substance-P receptor): 0.16 nM
inhibition in vivo at 1 mg/kg (Gerbillinae [3]): 40%

SMILES: C[C@@H](O[C@@H]1CN(C2=CC(=O)C(C)(C)CC2)C[C@H]1c1ccccc1)c1cc(C(F)(F)F)cc(C(F)(F)F)c1
IC50 (Substance-P receptor): 0.18 nM
inhibition in vivo at 3 mg/kg (Gerbillinae [2]): 12%

SMILES: C[C@@H](O[C@@H]1CN(C2=CC(=O)N(C)C2)C[C@H]1c1ccc(F)cc1)c1cc(C(F)(F)F)cc(C(F)(F)F)c1
IC50 (Substance-P receptor): 0.12 nM
inhibition in vivo at 3 mg/kg (Gerbillinae [2]): 8%

SMILES: Cc1cnc(C(=O)N2C[C@@H](O[C@H](C)c3cc(C(F)(F)F)cc(C(F)(F)F)c3)[C@H](c3ccc(F)cc3)C2)cn1
IC50 (Substance-P receptor): 0.12 nM
inhibition in vivo at 3 mg/kg (Gerbillinae [2]): 45%

More lines, in order of falling IC50 (Substance-P receptor), values ahead:

IC50 (Substance-P receptor): 0.24 nM
SMILES: C[C@@H](O[C@@H]1CN(C=O)C[C@H]1c1ccc(F)cc1)c1cc(C(F)(F)F)cc(C(F)(F)F)c1

IC50 (Substance-P receptor): 0.16 nM
SMILES: CC1CC(N2C[C@@H](O[C@H](C)c3cc(C(F)(F)F)cc(C(F)(F)F)c3)[C@H](c3ccc(F)cc3)C2)=CC1=O (single isomer, unassigned; diastereomer A)
Inhibition (Gerbillinae [2]): 85%

IC50 (Substance-P receptor): 0.14 nM
SMILES: C[C@@H](O[C@@H]1CN(C(=O)NC(C)(C)C)C[C@H]1c1ccc(F)cc1)c1cc(C(F)(F)F)cc(C(F)(F)F)c1
inhibition in vivo at 6 mg/kg (Gerbillinae [1]): 6%
inhibition in vivo at 1 mg/kg (Gerbillinae [3]): 28%

IC50 (Substance-P receptor): 0.13 nM
SMILES: C[C@@H](O[C@@H]1CN(C2=CC(=O)CC(C)(C)C2)C[C@H]1c1ccccc1)c1cc(C(F)(F)F)cc(C(F)(F)F)c1
inhibition in vivo at 3 mg/kg (Gerbillinae [2]): 5%

IC50 (Neuromedin-K receptor): > 3000 nM
clearance [7]: 19.6 mL/min/kg
half-life [8]: 5.7 h
Vd [9]: 1.6 L/kg
half-life [12]: 20 h
half-life [13]: 3.6 h
IC50 (Substance-K receptor): 1730 nM
IC50 (Substance-P receptor): 0.11 nM
Vd [14]: 6.2 L/kg
bioavailability [15]: 100%
Vd [16]: 2.3 L/kg
clearance [17]: 4.5 mL/min/kg
clearance [18]: 1 mL/min/kg
bioavailability [19]: 100%
bioavailability [20]: 68%
SMILES: C[C@@H](O[C@@H]1CN(C2=CC(=O)CC2)C[C@H]1c1ccc(F)cc1)c1cc(C(F)(F)F)cc(C(F)(F)F)c1
ED50 (Gerbillinae [10]): 0.9 mg/kg
ED50 (Gerbillinae [5]): 0.1 mg/kg
ED50 (Gerbillinae [11]): 0.25 mg/kg
Occ50 (Rhesus monkey): 33 ng/mL
Occ90 (Rhesus monkey): 300 ng/mL
inhibition in vivo at 1 mg/kg (Gerbillinae [3]): 100%
ED50 (Cavia porcellus): 0.17 mg/kg
ED50 (Gerbillinae [6]): 0.045 mg/kg
inhibition in vivo at 3 mg/kg (Gerbillinae [2]): 100%

IC50 (Substance-P receptor): 0.09 nM
SMILES: CC1CC(N2C[C@@H](O[C@H](C)c3cc(C(F)(F)F)cc(C(F)(F)F)c3)[C@H](c3ccc(F)cc3)C2)=CC1=O (stereo in doubt)
Inhibition (Gerbillinae [2]): 2%

IC50 (Substance-P receptor): 0.07 nM
SMILES: C[C@@H](O[C@@H]1CN(C2=CC(=O)CC2)C[C@H]1c1ccccc1)c1cc(C(F)(F)F)cc(C(F)(F)F)c1
inhibition in vivo at 3 mg/kg (Gerbillinae [4]): 100%
ED50 (Gerbillinae [5]): 0.9 mg/kg
ED50 (Gerbillinae [6]): 1.1 mg/kg
inhibition in vivo at 3 mg/kg (Gerbillinae [2]): 100%
